Measurements collected from several papers.
Target: Mitogen-activated protein kinase kinase kinase 1 (MAP3K1, Homo sapiens, UniProt Q13233)

For `CCCOc1ccc([C@@H]2[C@@H](C(=O)O)[C@H](c3ccc4c(c3)OCO4)CN2CC(=O)Nc2c(CC)cccc2CC)cc1`, the remaining binding was 80% (cell-free assay, competition with immobilised ligand; 1 µM).
`CN(C)c1nccc(-c2cnc3ncccn23)n1` gave a remaining binding of 100% (binding; 1 µM).
`C[C@@H](c1ccc(-n2cnc3c(N)ncnc32)cc1)N1CCc2nn(C)c(Cc3ccccc3)c2C1=O` gave a remaining binding of 60% (binding, competition with immobilised ligand; 0.1 µM).
The remaining binding of `CN(c1nccc(-c2cnn3ncccc23)n1)C1CC1` is reported as 81% (binding; 1 µM).
`O=C(c1ccc(Nc2ncc(Cl)c(-c3ccc(Cl)s3)n2)cc1)N1CCC(N2CCCC2)CC1` has a remaining binding of 90% (binding, competition with immobilised ligand; 1 µM).
`C[C@H](NC(=O)c1cnc2n1[C@](C)(Cc1ccc(C#N)cc1)C(=O)N2c1cc(Cl)c(F)c(Cl)c1)C(=O)NC1(c2ccccn2)CC1` has a remaining binding of 100% (cell-free assay, competition with immobilised ligand; 1 µM).
`O=C(c1ccc(Nc2nccc(-c3cc4ccccc4s3)n2)cc1)N1CCC(N2CCCC2)CC1` gave a remaining binding of 98% (binding, competition with immobilised ligand; 1 µM).
With `N[C@@H]1CCN(c2nccc(-c3cnn4ncccc34)n2)C1` the remaining binding was 97% (binding; 1 µM).
The remaining binding of `O=C1NC(c2ccccn2)Sc2ccccc21` (stereo not shown) is reported as 55% (cell-free assay, competition with immobilised ligand; 1 µM).
The remaining binding of `CN(C)c1ncc(F)c(-c2cnn3ncccc23)n1` is reported as 80% (binding; 1 µM).
`Nc1ncc2c(n1)-c1c([nH]c3ccc(C#CC4CC4)cc13)CCCC2` has a remaining binding of 97% (binding, competition with immobilised ligand; 1 µM).
With `c1cnn2ncc(-c3ccnc(N4CCC45COC5)n3)c2c1` the remaining binding was 76% (binding; 1 µM).
For `c1cncc(-c2cccc(Nc3nccc(NC4CCCCC4)n3)c2)c1`, the remaining binding was 79% (binding, competition with immobilised ligand; 10 µM).
The remaining binding of `C[C@@H]1CCN(c2nccc(-c3cnn4ncccc34)n2)C1` is reported as 85% (binding; 1 µM).
`O=C(N1CCS(=O)(=O)CC1)N1C[C@H](c2ccc(OC(F)(F)F)cc2)C[C@H](c2nc(C3CC3)no2)C1` gave a remaining binding of 100% (cell-free assay, competition with immobilised ligand; 1 µM).
The remaining binding of `O=C(c1ccc(Nc2ncc(Cl)c(-c3cc4ccccc4s3)n2)cc1)N1CCC(N2CCCC2)CC1` is reported as 79% (binding, competition with immobilised ligand; 1 µM).
`CN(C)c1nccc(-c2cnn3ncccc23)n1` gave a remaining binding of 91% (binding; 1 µM).
For `COc1ccc2c(c1)O[C@@H](c1ccc(OC)c(OC)c1)C[C@H]2NC(=O)C1(c2ccc3c(c2)OC(F)(F)O3)CC1`, the remaining binding was 77% (cell-free assay, competition with immobilised ligand; 1 µM).
For `C=CC(=O)N1CCC(C(=O)NCC(=O)N2CCN(c3nc(-c4cnc(N)nc4C(F)F)nc(N4CCOCC4)n3)CC2)CC1`, the remaining binding was 93% (binding, competition with immobilised ligand; 1 µM).
`CNC(=O)[C@@H]1CC[C@@H](n2c(-c3ccc4cnccc4c3)nc3ccc(C(=O)NCc4cccc(C(N)=O)c4)cc32)C1` has a remaining binding of 95% (binding, competition with immobilised ligand; 1 µM).
For `CSc1cccnc1N1CCN(Cc2nc3ccccc3[nH]2)CC1`, the remaining binding was 70% (cell-free assay, competition with immobilised ligand; 1 µM).
For `O=C(Nc1c[nH]nc1C(=O)NC1CCNCC1)c1cc(F)cc(F)c1`, the remaining binding was 84% (binding, competition with immobilised ligand; 1 µM).
